Experimental data taken from ChEMBL document CHEMBL1687936, “Radiosynthesis and biological evaluation of L- and D-S-(3-[18F]fluoropropyl)homocysteine for tumor imaging using positron emission tomography” (J Med Chem, 2011).

How the values were obtained:
A-375 [1] = assay: Cellular uptake in human A375 cells after 2 mins by gamma-counter; type: ADME, cell-based; details: a-375, 2 min
Procedure, shortened: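 A375 cells grown in RPMI-1640 with 10% FBS and 2 mM L-glutamine; 2.5×10^5 seeded per well overnight, counts done in triplicate. After a warm PBS wash, cells got 0.37 MBq tracer in 500 μL PBS at 37 °C. Stopped with ice-cold PBS wash, lysed in 0.2 N NaOH, counted in a γ-counter. Decay-corrected % applied dose per 10^5 cells, mean ± SD, n = 3.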

[2] = Metabolic stability in human A375 cells xenografted in BALB/c nude mouse assessed as radioactivity after 0.25 by HPLC analysis; type: ADME, cell-based, A-375; details: in vivo
Procedure, shortened: (§1)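 A375-tumored Balb/c nude mice received 18-20 MBq tracer iv. Plasma and urine were spiked with unlabeled FPHCys and KF and injected directly; tissues were sonicated in saline with carrier and centrifuged at 6000g. Radio-HPLC on C18 with methanol/phosphate buffer pH 6 gave intact fraction as authentic peak over total activity, at 0.25, 1 and 2 h.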

[3] = Metabolic stability in urine of BALB/c nude mouse xenografted with human A375 cells assessed as radioactivity after 2 hrs by HPLC analysis; type: ADME, tissue-based, A-375; details: in vivo; procedure, shortened: as §1
[4] = Metabolic stability in human A375 cells xenografted in BALB/c nude mouse assessed as radioactivity after 2 by HPLC analysis; type: ADME, cell-based, A-375; details: in vivo; procedure, shortened: as §1
A-375 [5] = assay: Cellular uptake in human A375 cells assessed as accumulation per 10^5 cells after 15 to 60 mins by gamma-counter; type: ADME, cell-based
Procedure, shortened: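 Cells seeded at 2.5 × 10^5 per well in RPMI-1640 with 10% FBS and 2 mM L-glutamine, attached overnight, then washed with warm PBS. Incubated at 37 °C with 0.37 MBq [18F]tracer in PBS for 2–240 min. Cells washed with ice-cold PBS, lysed in 0.2 N NaOH and counted by γ-counter. Read as % applied dose per 10^5 cells, decay-corrected, n = 3.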

A-375 [6] = assay: Drug uptake in human A375 cells in presence of amino acid transport system L inhibitor BCH; type: ADME, cell-based
Procedure, shortened: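 Cells were prepared as for the uptake assay and preincubated at 37 °C with inhibitor at 12.5 mmol/L in PBS; controls received PBS. 0.37 MBq [18F]tracer was added and incubated 30 min at 37 °C. Cells were washed cold, lysed and γ-counted. Uptake is given as % of the control group, n = 3.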

| SMILES | Drug uptake (A-375 [1]) [%] | Stability [2] [%] | Stability [3] [%] | Stability [4] [%] | Drug uptake (A-375 [5]) [%] | Drug uptake (A-375 [6]) |
| --- | --- | --- | --- | --- | --- | --- |
| Cl.N[C@@H](CCSCCC[18F])C(=O)O | > 50 | 90 | < 4 | 78 | – | – |
| Cl.N[C@H](CCSCCC[18F])C(=O)O | – | – | – | – | 6.8 | Not Active |
